Activity calls are given as the source filed them. The calls are words filed in the database; no cut-off is given here.
Tests used:
PC-3 [1] = assay: In vivo antitumor efficacy in human PC3 cells xenografted athymic nude mouse assessed as inhibition of tumor growth at 50 mg/kg, ip for 21 days relative to vehicle treated control; assay type: functional, organism-based; design: dose 50 mg/kg
Summary of the method: (§1)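 Athymic nude mice given PC-3 cells sc (1 × 10⁶ per mouse); at about 50 mm³, randomized (n = 7) and dosed once daily for 21 days either ip at 50 mg/kg (vehicle saline/PEG400/DMSO/Tween 80, 65:20:10:5) or by oral gavage at 100 mg/kg (vehicle 0.5% methylcellulose/0.1% Tween 80 in water). Tumor volume measured weekly by calipers (width² × length × 0.52); phospho-proteins checked by Western blotting of tumor lysates.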

PC-3 [2] = assay: In vivo antitumor efficacy in human PC3 cells xenografted athymic nude mouse assessed as decrease in phosphorylation of IKK in tumor at 50 mg/kg, ip for 21 days relative to vehicle treated control; assay type: functional, organism-based; design: dose 50 mg/kg; summary of the method: as §1
LNCaP [3] = assay: Induction of Akt localization to human LNCAP cell membrane after 24 hrs by immunofluorescence staining analysis; assay type: functional, cell-based
Summary of the method: (§2)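 LNCaP cells on poly-L-lysine-coated surfaces, treated in serum-free medium for 24 h. Fixed in 4% formaldehyde, permeabilized with 0.1% Triton X-100, blocked in 1% FBS, primary antibody (1:300) overnight, then Alexa Fluor secondary 2 h; DAPI nuclei; confocal imaging with cross-sectional fluorescence intensity analysis.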

PrEC = assay: Antiproliferative activity against human PrEC cells assessed as suppression of cell viability after 24 hrs by MTT assay in serum free medium; assay type: cell-based
LNCaP [4] = assay: Induction of ILK localization to human LNCAP cell membrane at 5 uM after 24 hrs by immunofluorescence staining analysis; assay type: functional, cell-based; summary of the method: as §2
[5] = target: T1, PH domain leucine-rich repeat-containing protein phosphatase 1 (Homo sapiens, UniProt O60346); assay: Inhibition of PHLPP1-mediated reduction in phosphorylation of Akt at Thr308 in human PC3 cells after 24 hrs by Western blot analysis; assay type: cell-based; details: PC-3
T1 sequence (O60346 whole entry, the tested form may be a part): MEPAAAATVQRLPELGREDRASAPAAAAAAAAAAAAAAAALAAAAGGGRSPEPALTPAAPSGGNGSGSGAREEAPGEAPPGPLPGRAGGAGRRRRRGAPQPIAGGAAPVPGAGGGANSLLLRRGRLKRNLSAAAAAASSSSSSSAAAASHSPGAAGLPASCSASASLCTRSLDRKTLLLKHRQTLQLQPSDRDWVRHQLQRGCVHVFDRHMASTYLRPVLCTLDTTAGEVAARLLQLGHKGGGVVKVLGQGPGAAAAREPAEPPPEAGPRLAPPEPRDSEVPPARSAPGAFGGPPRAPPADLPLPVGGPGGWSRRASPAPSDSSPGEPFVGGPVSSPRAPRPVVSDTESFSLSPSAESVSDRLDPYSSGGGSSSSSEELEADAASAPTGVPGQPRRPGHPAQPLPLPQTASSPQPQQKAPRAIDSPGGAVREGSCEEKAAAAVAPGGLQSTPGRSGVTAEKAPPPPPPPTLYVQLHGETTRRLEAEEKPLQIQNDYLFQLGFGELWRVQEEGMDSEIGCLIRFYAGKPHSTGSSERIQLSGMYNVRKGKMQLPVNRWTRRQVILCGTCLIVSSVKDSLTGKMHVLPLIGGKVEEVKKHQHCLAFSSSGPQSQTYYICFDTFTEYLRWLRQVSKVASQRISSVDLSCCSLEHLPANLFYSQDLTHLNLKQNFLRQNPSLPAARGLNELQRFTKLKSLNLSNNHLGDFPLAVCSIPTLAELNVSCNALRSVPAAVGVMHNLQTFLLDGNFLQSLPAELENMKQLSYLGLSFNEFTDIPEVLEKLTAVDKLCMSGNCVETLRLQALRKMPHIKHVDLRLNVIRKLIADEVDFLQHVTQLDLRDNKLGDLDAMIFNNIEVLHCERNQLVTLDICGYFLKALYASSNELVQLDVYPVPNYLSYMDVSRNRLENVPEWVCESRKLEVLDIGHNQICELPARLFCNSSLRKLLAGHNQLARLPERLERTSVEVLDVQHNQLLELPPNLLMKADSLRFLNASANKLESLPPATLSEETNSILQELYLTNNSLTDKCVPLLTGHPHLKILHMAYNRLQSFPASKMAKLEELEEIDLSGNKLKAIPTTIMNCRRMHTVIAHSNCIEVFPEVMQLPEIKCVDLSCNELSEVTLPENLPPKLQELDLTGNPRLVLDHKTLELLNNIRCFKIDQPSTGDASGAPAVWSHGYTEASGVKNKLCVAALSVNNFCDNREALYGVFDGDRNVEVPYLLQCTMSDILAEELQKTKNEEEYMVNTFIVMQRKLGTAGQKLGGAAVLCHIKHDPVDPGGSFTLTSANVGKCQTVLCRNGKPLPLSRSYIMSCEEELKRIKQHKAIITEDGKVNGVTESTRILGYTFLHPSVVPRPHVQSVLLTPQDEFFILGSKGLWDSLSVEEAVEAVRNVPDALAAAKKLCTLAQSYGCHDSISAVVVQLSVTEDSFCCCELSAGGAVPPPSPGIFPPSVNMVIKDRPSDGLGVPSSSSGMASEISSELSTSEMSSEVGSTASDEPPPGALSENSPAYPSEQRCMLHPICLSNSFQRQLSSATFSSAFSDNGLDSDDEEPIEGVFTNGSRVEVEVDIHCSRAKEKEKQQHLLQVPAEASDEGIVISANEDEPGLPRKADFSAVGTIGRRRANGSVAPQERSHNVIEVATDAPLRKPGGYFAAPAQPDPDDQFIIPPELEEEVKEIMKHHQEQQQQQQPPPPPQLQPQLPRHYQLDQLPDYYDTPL
Summary of the method: (§3)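 LNCaP or PC-3 cells treated at various concentrations for 24 h in serum-free medium. Lysed in SDS buffer (50 mM Tris pH 8, 10 mM EDTA, 1% SDS, protease inhibitors); equal protein run on SDS-PAGE and transferred to nitrocellulose. Primary antibodies 1:1000 overnight at 4 °C, HRP secondary 1:2000; detected by ECL.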

[6] = target: T1, PH domain leucine-rich repeat-containing protein phosphatase 1; details: LNCaP, 2.5 to 25 uM
PC-3 [7] = assay: In vivo antitumor efficacy in human PC3 cells xenografted athymic nude mouse assessed as decrease in phosphorylation of Akt at Thr308 in tumor at 50 mg/kg, ip for 21 days relative to vehicle treated control; assay type: functional, organism-based; design: dose 50 mg/kg; summary of the method: as §1
PC-3 [8] = assay: In vivo antitumor efficacy in human PC3 cells xenografted athymic nude mouse assessed as decrease in phosphorylation of Akt at Ser473 in tumor at 50 mg/kg, ip for 21 days relative to vehicle treated control; assay type: functional, organism-based; design: dose 50 mg/kg; summary of the method: as §1
PC-3 [9] = assay: In vivo antitumor efficacy in human PC3 cells xenografted athymic nude mouse assessed as decrease in phosphorylation of MDM2 in tumor at 100 mg/kg, po for 21 days relative to vehicle treated control; assay type: functional, organism-based; design: dose 100 mg/kg; summary of the method: as §1
PC-3 [10] = assay: In vivo antitumor efficacy in human PC3 cells xenografted athymic nude mouse assessed as decrease in phosphorylation of Akt at Ser473 in tumor at 100 mg/kg, po for 21 days relative to vehicle treated control; assay type: functional, organism-based; design: dose 100 mg/kg; summary of the method: as §1
[11] = target: T1, PH domain leucine-rich repeat-containing protein phosphatase 1; assay: Binding affinity to GST-tagged PH domain of PHLPP1 (unknown origin) by surface Plasmon resonance spectroscopy
Summary of the method: (§4)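 SPR: GST-tagged PH domain fusion protein immobilized on CM5 chip by amine coupling to about 17000 RU. Analyte injected at 1–20 µM at 30 µL/min; DMSO in samples and running buffer ≤1% (v/v). Kd obtained from sensorgram fitting.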

PC-3 [12] = assay: In vivo antitumor efficacy in human PC3 cells xenografted athymic nude mouse assessed as decrease in phosphorylation of Akt at Thr308 in tumor at 100 mg/kg, po for 21 days relative to vehicle treated control; assay type: functional, organism-based; design: dose 100 mg/kg; summary of the method: as §1
LNCaP [13] = assay: Induction of Akt-PHLPP1 complex to human LNCAP cell membrane after 24 hrs by immunofluorescence staining analysis; assay type: functional, cell-based
LNCaP [14] = assay: Induction of Akt localization to human LNCAP cell membrane at 5 uM after 24 hrs by immunofluorescence staining analysis; assay type: functional, cell-based; summary of the method: as §2
[15] = target: T1, PH domain leucine-rich repeat-containing protein phosphatase 1; assay: Inhibition of PHLPP1-mediated reduction in phosphorylation of Akt at Ser473 in human LNCAP cells after 24 hrs by Western blot analysis; assay type: cell-based; summary of the method: as §3
[16] = target: T1, PH domain leucine-rich repeat-containing protein phosphatase 1; assay: Inhibition of PHLPP1-mediated reduction in phosphorylation of MDM2 in human LNCAP cells after 24 hrs by Western blot analysis; assay type: cell-based; summary of the method: as §3
PC-3 [17] = assay: Antiproliferative activity against human PTEN-negative PC3 cells assessed as suppression of cell viability after 24 hrs by MTT assay in serum free medium; assay type: functional, cell-based
LNCaP [18] = assay: Induction of PHLPP1 localization to human LNCAP cell membrane after 24 hrs by immunofluorescence staining analysis; assay type: functional, cell-based; summary of the method: as §2
Scaffold protein ILK = target: T2, Scaffold protein ILK (Homo sapiens, UniProt Q13418); assay: Binding affinity to GST-tagged PH domain of ILK (unknown origin) by surface Plasmon resonance spectroscopy; summary of the method: as §4
T2 sequence (Q13418 whole entry): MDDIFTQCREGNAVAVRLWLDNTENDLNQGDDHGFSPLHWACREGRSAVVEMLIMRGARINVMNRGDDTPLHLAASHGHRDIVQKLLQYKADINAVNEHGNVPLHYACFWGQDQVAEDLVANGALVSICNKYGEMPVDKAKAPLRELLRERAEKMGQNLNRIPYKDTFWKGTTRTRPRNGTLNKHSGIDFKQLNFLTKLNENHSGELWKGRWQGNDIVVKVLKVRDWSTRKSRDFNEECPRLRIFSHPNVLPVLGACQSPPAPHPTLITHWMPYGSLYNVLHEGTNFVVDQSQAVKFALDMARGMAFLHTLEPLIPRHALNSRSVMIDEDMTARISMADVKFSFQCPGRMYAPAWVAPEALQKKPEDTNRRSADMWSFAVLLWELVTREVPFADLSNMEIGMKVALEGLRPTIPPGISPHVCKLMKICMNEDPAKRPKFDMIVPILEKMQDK

inhibition [5]: inactive
inhibition [6]: Active
Kd [11]: 0.72 µM
inhibition [15]: Dose-dependent effect
inhibition [16]: Dose-dependent effect
Kd (Scaffold protein ILK): 6.2 µM
SMILES: Cc1c(S(N)(=O)=O)cc2c(c1C)OC(C)(CCCC(C)C)CC2 (stereo not given)
Activity (PC-3 [1]): Active
inhibition (PC-3 [2]): Active
Activity (LNCaP [3]): Dose-dependent effect
Activity (PrEC): Non-toxic
Activity (LNCaP [4]): inactive
inhibition (PC-3 [7]): inactive
inhibition (PC-3 [8]): Active
Activity (PC-3 [9]): Active
Activity (PC-3 [10]): Active
inhibition (PC-3 [12]): inactive
Activity (LNCaP [13]): Dose-dependent effect
Activity (LNCaP [14]): Active
Activity (PC-3 [17]): Active
Activity (LNCaP [18]): Dose-dependent effect
